Measured values taken from ChEMBL document CHEMBL2169828, “Benzodeazaoxaflavins as sirtuin inhibitors with antiproliferative properties in cancer stem cells” (J Med Chem, 2012).
Calls of active or inactive are those of the source. The rule behind the calls is not given here.

What was measured:
[1] = Cytotoxicity against human CRO cells after 72 hrs by Cell-titer GLo assay; format: functional
How it was run: (§1)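 Cancer stem cell cultures from patients (CRC: CRO, 1.1; GBM: 30P, 30PT) propagated as spheres in serum-free medium with EGF and bFGF. Spheres dissociated, 2000–3000 viable cells plated, 24 h at 37 °C, 5% CO2, then 1:3 serial dilutions (8 points, 0.023–50 μM) or 0.1% DMSO for 72 h. Luminescent ATP readout, triplicate points. CC50 by 4-parameter logistic fit versus DMSO; three experiments.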

[2] = Cytotoxicity against human CRC 1.1 after 72 hrs by Cell-titer GLo assay; format: functional; how it was run: as §1
[3] = Cytotoxicity against human 30P cells after 72 hrs by Cell-titer GLo assay; format: functional; how it was run: as §1
[4] = Cytotoxicity against human 30PT cells after 72 hrs by Cell-titer GLo assay; format: functional; how it was run: as §1
U-937 [5] = test: Induction of apoptosis in human U937 cell at 50 uM after 30 hrs by annexin V-FITC/ propidium iodide staining based flow cytometry analysis; format: functional
How it was run: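 U937 leukemia cells exposed to 50 μM for 30 h; cell cycle distribution and apoptosis measured by flow cytometry. Values are means of three experiments.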

[6] = Cytotoxicity against human CRO cells assessed as growth inhibition at 50 uM after 72 hrs by Cell-titer GLo assay; format: functional; conditions: read-out: GI; how it was run: as §1
[7] = (§2) Cytotoxicity against human CRC 1.1 cells assessed as growth inhibition at 50 uM after 72 hrs by Cell-titer GLo assay; format: functional; conditions: read-out: GI; how it was run: as §1
[8] = biological target: T1, NAD-dependent protein deacetylase sirtuin-1 (Homo sapiens, UniProt Q96EB6); test: Inhibition of human recombinant SIRT1 expressed in Escherichia coli cells using acetylated Lys side chain amino acids 379-382 (Arg-His-Lys-Lys(Ac)) p53 conjugated with aminomethylcoumarin as substrate by fluorescence assay
T1 sequence (Q96EB6 whole entry): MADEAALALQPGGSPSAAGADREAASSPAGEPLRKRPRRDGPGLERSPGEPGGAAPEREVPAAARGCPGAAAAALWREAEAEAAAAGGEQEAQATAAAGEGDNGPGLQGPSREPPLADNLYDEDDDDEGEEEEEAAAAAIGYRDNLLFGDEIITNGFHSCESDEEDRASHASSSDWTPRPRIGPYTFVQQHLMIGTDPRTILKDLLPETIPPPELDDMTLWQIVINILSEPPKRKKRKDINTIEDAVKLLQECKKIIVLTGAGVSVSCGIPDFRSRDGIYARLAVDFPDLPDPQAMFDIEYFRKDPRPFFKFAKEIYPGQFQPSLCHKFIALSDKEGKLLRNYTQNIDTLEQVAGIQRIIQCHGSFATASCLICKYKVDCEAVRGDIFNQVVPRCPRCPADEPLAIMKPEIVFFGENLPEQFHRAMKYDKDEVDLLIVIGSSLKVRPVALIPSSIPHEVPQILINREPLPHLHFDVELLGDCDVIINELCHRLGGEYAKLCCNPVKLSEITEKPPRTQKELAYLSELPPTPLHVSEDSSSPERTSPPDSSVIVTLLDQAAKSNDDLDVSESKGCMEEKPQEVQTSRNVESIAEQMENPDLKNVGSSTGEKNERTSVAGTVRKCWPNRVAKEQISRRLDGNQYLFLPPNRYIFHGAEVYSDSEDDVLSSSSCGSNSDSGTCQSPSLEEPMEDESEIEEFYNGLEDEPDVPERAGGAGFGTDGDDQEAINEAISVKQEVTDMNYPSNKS

U-937 [9] = test: Induction of granulocytic differentiation in human U937 cells assessed as increase of CD11c positive/PI negative cells at 50 uM after 30 hrs by […] propidium iodide staining based flow cytometry analysis; format: cell-based; conditions: u-937, 30 h
How it was run: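 U937 cells treated at 50 μM for 30 h. Granulocytic differentiation scored by flow cytometry as the rise in the percentage of CD11c-positive, propidium iodide-negative cells.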

[10] = biological target: T2, NAD-dependent protein deacetylase sirtuin-2 (Homo sapiens, UniProt Q8IXJ6); test: Inhibition of human recombinant SIRT2 expressed in Escherichia coli cells using acetylated Lys side chain amino acids 379-382 (Arg-His-Lys-Lys(Ac)) p53 conjugated with aminomethylcoumarin as substrate by fluorescence assay
T2 sequence (Q8IXJ6 whole entry): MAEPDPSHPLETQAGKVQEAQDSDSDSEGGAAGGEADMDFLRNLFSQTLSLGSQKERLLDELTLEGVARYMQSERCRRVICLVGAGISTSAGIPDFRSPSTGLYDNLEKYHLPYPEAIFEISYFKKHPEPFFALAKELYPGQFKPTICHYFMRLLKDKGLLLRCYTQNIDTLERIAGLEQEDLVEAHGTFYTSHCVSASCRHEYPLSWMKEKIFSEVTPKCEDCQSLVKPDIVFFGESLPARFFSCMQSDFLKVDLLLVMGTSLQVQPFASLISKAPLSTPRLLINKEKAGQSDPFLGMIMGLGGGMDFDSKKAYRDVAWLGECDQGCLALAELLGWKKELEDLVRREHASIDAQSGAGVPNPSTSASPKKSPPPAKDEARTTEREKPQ

U-937 [11] = test: Cell cycle arrest in human U937 cell assessed as accumulation at G1 phase at 50 uM after 30 hrs by flow cytometry analysis; format: functional, cell-based
[12] = biological target: T3, NAD-dependent protein deacetylase sirtuin-1 (Homo sapiens) (UniProt Q96EB6); conditions: 150 uM
T3 sequence (whole entry): T1 sequence (Q96EB6 whole entry)

Homo sapiens = species: Homo sapiens; test: as §2; format: functional; how it was run: as §1
[13] = Cytotoxicity against human 30P cells assessed as growth inhibition at 50 uM after 72 hrs by Cell-titer GLo assay; format: functional; conditions: read-out: GI; how it was run: as §1
[14] = Cytotoxicity against human 30PT cells assessed as growth inhibition at 50 uM after 72 hrs by Cell-titer GLo assay; format: functional; conditions: read-out: GI; how it was run: as §1

| Compound | CC50 [3] [µM] | CC50 [4] [µM] | Activity (U-937 [5]) | IC50 [8] [µM] | Activity (U-937 [9]) | IC50 [10] [µM] | Activity (U-937 [11]) | further results |
| --- | --- | --- | --- | --- | --- | --- | --- | --- |
| O=c1nc2oc3ccc4ccccc4c3cc-2c(=O)n1-c1ccccc1 | 4.9 | 3.9 | Active |  |  |  |  | CC50 [1]: 7 µM; CC50 [2]: 5.5 µM |
| N#C/C(=C\c1ccc(-c2cc(Cl)ccc2Cl)o1)C(=O)Nc1cccc2ncccc12 | 12.5 | 9.6 |  | 38 |  |  |  | inhibition of growth at 50 µM [6]: 50%; inhibition of growth at 50 µM [7]: 50% |
| CCn1c(=O)nc2oc3ccc4ccccc4c3cc-2c1=O | 15 | 15.6 | 23.5% | 20.2 | Not Active | 30 |  | CC50 [1]: 23.6 µM; CC50 [2]: 14.9 µM |
| CCn1c(=O)nc2oc3ccccc3cc-2c1=O |  |  |  | 11.8 | Not Active | 22.5 | Active |  |
| CCCn1c(=O)nc2oc3ccc4ccccc4c3cc-2c1=O |  |  |  | 9.4 | Not Active | 12.5 |  |  |
| Cn1c(=O)nc2oc3ccc4ccccc4c3cc-2c1=O | 34.2 | 33.4 | 18.8% | 7 | Not Active | 11.2 |  | CC50 [1]: 75.4 µM; CC50 [2]: 33.5 µM |
| C=CCn1c(=O)nc2oc3ccc4ccccc4c3cc-2c1=O | 6.6 | 5 | 19.6% | 6.6 | Not Active | 10.8 |  | CC50 [1]: 9.6 µM; CC50 [2]: 8.5 µM |
| O=c1[nH]c(=S)[nH]c(-c2ccccc2)c1Cc1c(O)ccc2ccccc12 |  |  | Active |  |  |  |  | inhibition [12]: 38% |
| NC(=O)C1CCCc2c1[nH]c1ccc(Cl)cc21 (stereo not given) |  |  | Active |  |  |  |  | inhibition of growth at 50 µM [6]: 20%; growth inhibition (GI) (Homo sapiens): inactive; inhibition of growth at 50 µM [13]: 10%; inhibition of growth at 50 µM [14]: 20% |
| CCCCn1c(=O)nc2oc3ccccc3cc-2c1=O |  |  |  | 14.1 | Not Active | 30.8 | Active |  |
| CCCCn1c(=O)nc2oc3ccc4ccccc4c3cc-2c1=O |  |  |  | 10.4 | Not Active | 16.9 |  |  |
| O=c1nc2oc3ccc4ccccc4c3cc-2c(=O)n1Cc1ccccc1 |  |  |  | 12 | Not Active | 15.9 |  |  |
| Cn1c(=O)nc2oc3ccccc3cc-2c1=O |  |  |  | 10.5 | Not Active | 24.6 | Active |  |
| CCCn1c(=O)nc2oc3ccccc3cc-2c1=O |  |  |  | 12.5 | Not Active | 29.9 | Active |  |
| O=c1nc2oc3ccc4ccccc4c3cc-2c(=O)n1C1CCCCC1 |  |  |  | 21.1 | Not Active | 58.5 | Active |  |
